Assay results: ChEMBL document CHEMBL1154046, “Synthesis of some urea and thiourea derivatives of 3-phenyl/ethyl-2-thioxo-2,3-dihydrothiazolo[4,5-d]pyrimidine and their antagonistic effects on haloperidol-induced catalepsy and oxidative stress in mice” (2009)

Legend:
Format in all cases: functional
Settings in all cases: route intraperitoneal, in the assay text read “ip” for “po”
Mus musculus [1] = experiment: Inhibition of haloperidol-induced catalepsy in Swiss albino mouse assessed as time elapsed until release of forepaw from bar at 100 mg/kg, […] 30 min prior to haloperidol challenge measured after 60 mins by bar test
In short: (§1)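 Adult male pathogen-free Swiss albino mice (18–25 g), n = 5 per group, each used once. Compounds at 100 mg/kg i.p. were given as a suspension in 0.5% gum acacia 30 min before haloperidol 5 mg/kg i.p. Forepaws were placed on a horizontal bar 9 cm high, and descent time was recorded every 30 min for 3 h. Testing ran at 23 ± 1 °C under 20 lux. Values are mean ± S.E.M.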

Mus musculus [2] = experiment: Inhibition of haloperidol-induced catalepsy in Swiss albino mouse assessed as time elapsed until release of forepaw from bar at 100 mg/kg, […] 30 min prior to haloperidol challenge measured after 30 mins by bar test; in short: as §1
Mus musculus [3] = experiment: Inhibition of haloperidol-induced catalepsy in Swiss albino mouse assessed as time elapsed until release of forepaw from bar at 100 mg/kg, […] 30 min prior to haloperidol challenge measured after 90 mins by bar test; in short: as §1
Mus musculus [4] = experiment: Inhibition of haloperidol-induced catalepsy in Swiss albino mouse assessed as time elapsed until release of forepaw from bar at 100 mg/kg, […] 30 min prior to haloperidol challenge measured after 120 mins by bar test; in short: as §1
Mus musculus [5] = experiment: Inhibition of haloperidol-induced catalepsy in Swiss albino mouse assessed as time elapsed until release of forepaw from bar at 100 mg/kg, […] 30 min prior to haloperidol challenge measured after 150 mins by bar test; in short: as §1
Mus musculus [6] = experiment: Inhibition of haloperidol-induced catalepsy in Swiss albino mouse assessed as time elapsed until release of forepaw from bar at 100 mg/kg, […] 30 min prior to haloperidol challenge measured after 180 mins by bar test; in short: as §1
Mus musculus [7] = experiment: Inhibition of haloperidol-induced catalepsy in Swiss albino mouse at 100 mg/kg, […] 30 min prior to haloperidol challenge by bar test relative to haloperidol control
In short: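 Mice received compound at 100 mg/kg i.p. (in 0.5% gum acacia) 30 min before haloperidol 5 mg/kg i.p., n = 5. The bar test was run every 30 min over 3 h, and descent times were summed as CDT [3 h]. Haloperidol CDT minus vehicle CDT was set as 100% catalepsy, and % inhibition was calculated against it.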

| SMILES | Catalepsy time (forepaw descent time) (Mus musculus [1]) | descent time (Mus musculus [2]) | catalepsy descent time (Mus musculus [3]) | catalepsy descent time (Mus musculus [4]) | Time to forepaw release from bar (Mus musculus [5]) | Catalepsy duration (time to release forepaw from bar) (Mus musculus [6]) | inhibition (INH) (Mus musculus [7]) |
| --- | --- | --- | --- | --- | --- | --- | --- |
| S=C(Nc1ccc(Cl)cc1)Nc1ncnc2c1sc(=S)n2-c1ccccc1 | 2.45 min | 0.967 min | 2.55 min | 2.8 min | 3.48 min | 4.47 min | 62.6% |
| CCn1c(=S)sc2c(NC(=O)Nc3ccccc3Cl)ncnc21 | 2.3 min | 2.12 min | 2.18 min | 2.62 min | 3.27 min | 3.15 min | 58.4% |
| O=C(Nc1ccccc1[N+](=O)[O-])Nc1ncnc2c1sc(=S)n2-c1ccccc1 | 1.05 min | 0.917 min | 2.02 min | 2.25 min | 2.93 min | 2.95 min | 44.8% |
| O=C(Nc1ccc(F)cc1)Nc1ncnc2c1sc(=S)n2-c1ccccc1 | 1.9 min | 1.42 min | 1.92 min | 2.63 min | 2.55 min | 3.8 min | 52.9% |
| O=[N+]([O-])c1ccccc1NC(=S)Nc1ncnc2c1sc(=S)n2-c1ccccc1 | 1.15 min | 0.7 min | 1.15 min | 1.55 min | 3.9 min | 3.87 min | 45.4% |
| Fc1ccccc1NC(=S)Nc1ncnc2c1sc(=S)n2-c1ccccc1 | 1.65 min | 1.3 min | 2.37 min | 2.67 min | 3.47 min | 4.28 min | 58.8% |
| S=C(Nc1ccccc1)Nc1ncnc2c1sc(=S)n2-c1ccccc1 | 0.967 min | 1.1 min | 1.25 min | 3.2 min | 3.6 min | 3.62 min | 51% |
| O=C(CCCN1CCC(O)(c2ccc(Cl)cc2)CC1)c1ccc(F)cc1 [HALOPERIDOL] | 3.73 min | 3.05 min | 4.55 min | 5 min | 5 min | 5 min | – |
| O=C(Nc1ccc(Cl)cc1)Nc1ncnc2c1sc(=S)n2-c1ccccc1 | 2.95 min | 1.27 min | 2.32 min | 3.42 min | 3.43 min | 4.03 min | 65.3% |
| O=[N+]([O-])c1ccc(NC(=S)Nc2ncnc3c2sc(=S)n3-c2ccccc2)cc1 | 1.88 min | 0.967 min | 2.18 min | 2.45 min | 2.68 min | 2.65 min | 47.5% |
| CCn1c(=S)sc2c(NC(=S)Nc3ccccc3)ncnc21 | 1.92 min | 1.22 min | 2.32 min | 2.33 min | 2.87 min | 2.85 min | 50.1% |
| O=C(Nc1ccccc1Cl)Nc1ncnc2c1sc(=S)n2-c1ccccc1 | 1.97 min | 1.27 min | 2.4 min | 2.78 min | 2.92 min | 2.9 min | 53% |
| CCn1c(=S)sc2c(NC(=O)Nc3ccccc3F)ncnc21 | 1.98 min | 1.12 min | 2.3 min | 2.88 min | 3.1 min | 2.95 min | 53.4% |
| N[C@@H](Cc1ccc(O)c(O)c1)C(=O)O [LEVODOPA] | 0.633 min | 0.317 min | 1.43 min | 1.47 min | 1.42 min | 1.8 min | 25.1% |
| O=C(Nc1ccc([N+](=O)[O-])cc1)Nc1ncnc2c1sc(=S)n2-c1ccccc1 | 1.32 min | 0.883 min | 1.98 min | 2.08 min | 3.18 min | 3.93 min | 49.7% |
| CCn1c(=S)sc2c(NC(=O)Nc3ccc(F)cc3)ncnc21 | 1.65 min | 1.1 min | 1.88 min | 3.07 min | 3.12 min | 3.95 min | 55.1% |
| S=C(Nc1ccccc1Cl)Nc1ncnc2c1sc(=S)n2-c1ccccc1 | 1.93 min | 1.07 min | 3.08 min | 2.63 min | 4.02 min | 3.97 min | 62.6% |
| CCn1c(=S)sc2c(NC(=O)Nc3ccccc3[N+](=O)[O-])ncnc21 | 2.8 min | 1.7 min | 3.48 min | 3.3 min | 3.75 min | 3.8 min | 70.9% |
| CCn1c(=S)sc2c(NC(=O)Nc3ccc([N+](=O)[O-])cc3)ncnc21 | 2.33 min | 1.67 min | 3.23 min | 3.53 min | 3.5 min | 3.85 min | 68.1% |
| CCn1c(=S)sc2c(NC(=S)Nc3ccc(OC)cc3)ncnc21 | 0.717 min | 0.433 min | 1.53 min | 1.9 min | 2.1 min | 2.23 min | 32.3% |
| COc1ccc(NC(=S)Nc2ncnc3c2sc(=S)n3-c2ccccc2)cc1 | 1.1 min | 1.17 min | 1.72 min | 2.63 min | 2.87 min | 2.22 min | 43.1% |
| COc1ccc(NC(=O)Nc2ncnc3c2sc(=S)n3-c2ccccc2)cc1 | 1.53 min | 0.95 min | 1.67 min | 2.25 min | 2.08 min | 2.15 min | 39% |
| O=C(Nc1ccccc1)Nc1ncnc2c1sc(=S)n2-c1ccccc1 | 2.13 min | 0.75 min | 1.63 min | 2.23 min | 3.33 min | 3.25 min | 49.5% |
| Fc1ccc(NC(=S)Nc2ncnc3c2sc(=S)n3-c2ccccc2)cc1 | 2.15 min | 1.25 min | 2.75 min | 3.25 min | 3.63 min | 3.33 min | 61.3% |
| CCn1c(=S)sc2c(NC(=O)Nc3ccc(Cl)cc3)ncnc21 | 2.88 min | 1.07 min | 2.72 min | 2.53 min | 3.77 min | 4.12 min | 64.1% |
| CCn1c(=S)sc2c(NC(=O)Nc3ccccc3)ncnc21 | 2.03 min | 0.817 min | 2.12 min | 2.4 min | 2.22 min | 3.32 min | 47.8% |
| O=C(Nc1ccccc1F)Nc1ncnc2c1sc(=S)n2-c1ccccc1 | 2.1 min | 1.38 min | 2.77 min | 2.35 min | 2.53 min | 2.63 min | 51.2% |
| CCn1c(=S)sc2c(NC(=O)Nc3ccc(OC)cc3)ncnc21 | 1.85 min | 1.28 min | 1.9 min | 2.02 min | 2.3 min | 2.38 min | 43.3% |
